Converted amounts (≈) assume the structure as drawn. The source made the active and inactive calls. The rule behind the calls is not given here.

Data set [1] has as its target T1, Cysteinyl leukotriene receptor 1 (Homo sapiens, UniProt Q9Y271).
T1 sequence (Q9Y271 whole entry): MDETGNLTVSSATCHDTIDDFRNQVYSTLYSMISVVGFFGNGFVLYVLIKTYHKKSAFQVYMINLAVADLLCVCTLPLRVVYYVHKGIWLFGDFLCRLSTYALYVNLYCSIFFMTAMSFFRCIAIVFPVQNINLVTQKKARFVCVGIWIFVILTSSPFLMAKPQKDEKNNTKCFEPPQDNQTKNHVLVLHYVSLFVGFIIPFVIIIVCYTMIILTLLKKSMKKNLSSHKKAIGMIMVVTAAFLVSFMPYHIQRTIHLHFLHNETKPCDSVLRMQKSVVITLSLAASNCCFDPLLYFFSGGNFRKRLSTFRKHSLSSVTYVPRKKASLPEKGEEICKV
Nature of the data set: Antagonist potency at human CysLT1R expressed in African green monkey COS7 cells assessed as inhibition of LTD4-induced Ca2+ levels after 60 mins by fura-2/AM-fluorescence based spectrofluorimetry. It counts as functional, cell-based. Conditions: read-out: pA2 (converted).

Data set [2] concerns the target T2, Peroxisome proliferator-activated receptor gamma (Homo sapiens, UniProt P37231).
T2 sequence (P37231 whole entry): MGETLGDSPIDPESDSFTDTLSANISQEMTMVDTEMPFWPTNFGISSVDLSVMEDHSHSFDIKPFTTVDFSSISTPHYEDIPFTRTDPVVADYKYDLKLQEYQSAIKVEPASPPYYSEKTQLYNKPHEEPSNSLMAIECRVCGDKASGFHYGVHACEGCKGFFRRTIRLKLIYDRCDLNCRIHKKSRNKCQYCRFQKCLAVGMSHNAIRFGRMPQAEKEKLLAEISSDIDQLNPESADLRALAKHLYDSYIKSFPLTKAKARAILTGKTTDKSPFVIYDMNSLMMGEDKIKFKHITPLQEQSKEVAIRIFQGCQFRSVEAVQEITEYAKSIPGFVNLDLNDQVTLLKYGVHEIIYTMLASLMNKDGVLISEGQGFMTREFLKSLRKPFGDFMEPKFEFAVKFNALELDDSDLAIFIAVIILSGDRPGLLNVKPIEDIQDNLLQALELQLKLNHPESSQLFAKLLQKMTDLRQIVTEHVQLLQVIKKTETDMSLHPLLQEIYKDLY
Nature of the data set: Partial agonist activity at human PPARgamma LBD expressed HEK293T cells after 12 to 14 hrs by dual-glo luciferase reporter gene assay.

For data set [3], the target named is T3, Bifunctional epoxide hydrolase 2 (Homo sapiens, UniProt P34913).
T3 sequence (P34913 whole entry): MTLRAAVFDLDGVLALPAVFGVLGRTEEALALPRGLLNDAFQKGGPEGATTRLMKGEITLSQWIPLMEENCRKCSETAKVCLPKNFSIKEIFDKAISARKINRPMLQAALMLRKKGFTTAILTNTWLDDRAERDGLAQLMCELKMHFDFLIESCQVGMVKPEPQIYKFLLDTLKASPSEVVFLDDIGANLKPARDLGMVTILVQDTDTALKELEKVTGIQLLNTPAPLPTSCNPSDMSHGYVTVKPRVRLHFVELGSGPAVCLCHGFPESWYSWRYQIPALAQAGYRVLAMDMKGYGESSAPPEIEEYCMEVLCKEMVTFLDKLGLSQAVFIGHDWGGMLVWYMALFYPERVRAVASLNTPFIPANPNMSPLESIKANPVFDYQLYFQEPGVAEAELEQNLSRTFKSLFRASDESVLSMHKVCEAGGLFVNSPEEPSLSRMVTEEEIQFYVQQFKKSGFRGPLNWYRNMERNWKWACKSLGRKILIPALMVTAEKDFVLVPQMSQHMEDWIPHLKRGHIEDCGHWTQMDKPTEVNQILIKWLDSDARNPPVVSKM
In words: Inhibition of recombinant human sEH using PHOME as substrate preincubated for 30 mins followed by substrate addition and measured after 30 mins by spectrofluorimetry.

The nature of data set [4]: Metabolic stability in Sprague-Dawley rat liver microsomes assessed as compound remaining at 10 uM in presence of NADPH regenerating system after 4 hrs by HPLC analysis. It counts as ADME, microsome. Conditions: read-out: Stability. (Liver microsomes are vesicles of endoplasmic reticulum, rich in cytochrome P450 enzymes.)
Data set [5] has as its system Mus musculus. In words: Anti-inflammatory activity in zymosan-induced paw edema C57BL/6N mouse model assessed as reduction in paw edema at 10 mg/kg, po via gavage pretreated for 30 mins followed by zymosan injection and measured after 24 hrs post zymosan injection by plethysmometry. It counts as functional, organism-based. In short, it runs like this: (§1)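 Zymosan was injected intraplantar into one hindpaw of C57BL/6N mice. Test compound or vehicle was given orally at 10 mg/kg 30 min beforehand. Paw edema was measured by plethysmometry at 8 h and 24 h after zymosan, with the contralateral hindpaw as a control.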

The nature of data set [6]: Lipophilicity, log D of the compound at 30 uM at pH 7.4 by HPLC method. Conditions: buffer. It counts as physicochemical.
A short description of data set [7]: Aqueous solubility of the compound at 5 mg after 24 hrs by HPLC analysis. It counts as physicochemical. Conditions: water.
In data set [8] the target is T4, Nuclear receptor subfamily 1 group I member 2 (Homo sapiens, UniProt O75469).
T4 sequence (O75469 whole entry): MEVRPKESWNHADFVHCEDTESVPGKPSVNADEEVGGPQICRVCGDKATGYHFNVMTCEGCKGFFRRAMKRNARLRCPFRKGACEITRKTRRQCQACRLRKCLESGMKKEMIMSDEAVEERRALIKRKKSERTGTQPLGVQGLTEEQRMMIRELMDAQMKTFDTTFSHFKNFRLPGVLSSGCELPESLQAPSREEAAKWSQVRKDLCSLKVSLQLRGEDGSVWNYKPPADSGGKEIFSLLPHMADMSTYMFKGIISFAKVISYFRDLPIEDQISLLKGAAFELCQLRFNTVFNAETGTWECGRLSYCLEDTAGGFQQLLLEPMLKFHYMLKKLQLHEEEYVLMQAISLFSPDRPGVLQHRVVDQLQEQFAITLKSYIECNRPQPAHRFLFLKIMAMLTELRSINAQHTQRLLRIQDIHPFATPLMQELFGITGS
In words: Agonist activity at human PXR LBD expressed HEK293T cells at 10 uM after 12 to 14 hrs by dual-glo luciferase reporter gene assay. It counts as ADME. Background: In a reporter assay the amount or activity of a reporter protein is the signal.

For data set [9], the system named is Mus musculus. Nature of the data set: Anti-inflammatory activity in zymosan-induced paw edema C57BL/6N mouse model assessed as reduction in paw edema at 10 mg/kg, po via gavage pretreated for 30 mins followed by zymosan injection and measured after 8 hrs post zymosan injection by plethysmometry. The data set is classed as functional, organism-based. In a few lines:
as §1

For data set [10], the target named is T5, Nuclear receptor subfamily 1 group I member 3 (Homo sapiens, UniProt Q14994).
T5 sequence (Q14994 whole entry): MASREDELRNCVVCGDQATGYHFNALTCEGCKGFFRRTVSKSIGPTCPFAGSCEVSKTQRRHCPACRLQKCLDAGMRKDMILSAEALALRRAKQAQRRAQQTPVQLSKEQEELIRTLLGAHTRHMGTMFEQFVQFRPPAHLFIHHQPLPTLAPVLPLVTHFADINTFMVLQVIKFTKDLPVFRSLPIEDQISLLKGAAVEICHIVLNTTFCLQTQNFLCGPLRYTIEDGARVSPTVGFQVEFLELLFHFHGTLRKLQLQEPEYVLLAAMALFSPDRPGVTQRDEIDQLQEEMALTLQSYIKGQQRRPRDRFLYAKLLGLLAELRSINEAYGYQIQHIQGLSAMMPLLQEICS
Nature of the data set: Agonist activity at human CAR LBD expressed HEK293T cells at 10 uM after 12 to 14 hrs by dual-glo luciferase reporter gene assay. It counts as ADME.

Data set [11] addresses T6, Peroxisome proliferator-activated receptor gamma (Mus musculus, UniProt P37238).
T6 sequence (P37238 whole entry): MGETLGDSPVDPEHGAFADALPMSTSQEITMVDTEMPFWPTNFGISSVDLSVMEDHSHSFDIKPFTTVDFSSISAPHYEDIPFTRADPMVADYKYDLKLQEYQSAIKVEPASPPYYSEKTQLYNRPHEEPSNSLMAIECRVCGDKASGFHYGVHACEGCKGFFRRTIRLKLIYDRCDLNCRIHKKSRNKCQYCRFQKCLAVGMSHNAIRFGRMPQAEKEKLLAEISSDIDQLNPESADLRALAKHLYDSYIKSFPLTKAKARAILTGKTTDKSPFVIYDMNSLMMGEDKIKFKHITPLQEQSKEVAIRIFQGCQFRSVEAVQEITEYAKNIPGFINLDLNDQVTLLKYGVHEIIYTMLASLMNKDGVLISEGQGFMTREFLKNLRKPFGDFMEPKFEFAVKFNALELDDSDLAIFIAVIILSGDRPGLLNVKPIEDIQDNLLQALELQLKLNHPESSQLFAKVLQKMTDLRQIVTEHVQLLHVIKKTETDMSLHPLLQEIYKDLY
Nature of the data set: Agonist activity at PPARgamma in mouse 3T3-L1 cells assessed as increase in CD36 mRNA expression at 1 uM after 15 days by quantitative real-time PCR method. Conditions: 3t3-l1, 360 h. The data set is classed as cell-based. (Real-time PCR tracks product formation cycle by cycle.)

Data set [12] deals with T7, Peroxisome proliferator-activated receptor gamma (Mus musculus) (UniProt P37238).
T7 sequence (whole entry): T6 sequence (P37238 whole entry)
Nature of the data set: Agonist activity at PPARgamma in mouse 3T3-L1 cells assessed as increase in CPT1A mRNA expression at 1 uM after 15 days by quantitative real-time PCR method. The data set is classed as cell-based.

Data set [13] deals with T6, Peroxisome proliferator-activated receptor gamma. Nature of the data set: Agonist activity at PPARgamma in mouse 3T3-L1 cells assessed as induction of adipocyte differentiation at 1 uM after 15 days by Oil Red O staining-based assay. Conditions: 3t3-l1, 360 h. The data set is classed as cell-based.

In general, EC50 refers to the midpoint of the concentration-response curve. Broadly, the IC50 is the concentration that inhibits the measured activity by half. Regarding `COc1cc(C(=O)NS(=O)(=O)c2cccc(F)c2)ccc1Cc1cn(C)c2ccc(NC(=O)NC3CCCCC3)cc12`, the Kb in data set [1] was 12.6 nM. This compound also came in with an EC50 in [2] of 200 nM. Further, in data set [3], the IC50 was determined as 410 nM.
Take `COc1cc(C(=O)NS(=O)(=O)c2ccccc2)ccc1Cc1cn(C)c2ccc(NC(=O)OC3CCCC3)cc12`: in data set [1], the Kb is 0.0794 nM. This compound also gave an EC50 in [2] of 230 nM. Further, in [3], the IC50 amounted to 2500 nM.
The like results for `COc1cc(C(=O)NS(=O)(=O)c2cccc(Cl)c2)ccc1Cc1cn(C)c2ccc(NC(=O)OC3CCCC3)cc12` were, in that order, 0.1 nM, 140 nM and 7000 nM.
Usually logD stands for lipophilicity at a set pH, counting ionised and neutral species. A word on the solubility: it is the dissolved amount per volume that the medium holds. `COc1cc(C(=O)NS(=O)(=O)c2ccccc2C)ccc1Cc1cn(C)c2ccc(NC(=O)OC3CCCC3)cc12` [ZAFIRLUKAST]: the remaining at 4 h, 10 µM in [4] is 73%. For the same compound, the result in the data set on Mus musculus [5] and with Mus musculus [9] was inactive. In [6], this compound registered a logD at 30 µM of 2.47. The amount in solution in [7] (solubility at 24 h) came to 0.14 µg/mL (≈ 0.243 µM). Moreover, the outcome in data set [8] and in [10] was Active. This compound also displayed an EC50 in data set [2] of 2440 nM. The IC50 in data set [3] stood at 2000 nM.
`CN(CCOc1ccc(CC2SC(=O)NC2=O)cc1)c1ccccn1` (stereo unspecified) [ROSIGLITAZONE]: the outcome in [11] and in [13] was Active. Besides, in data set [12], the outcome was Active.
As to `COc1cc(C(=O)NS(=O)(=O)c2cccc(Cl)c2)ccc1Cc1cn(C)c2ccc(NC(=O)NC3CCCCC3)cc12`, the Kb in data set [1] was 1.26 nM. The compound further had an EC50 in [2] of 370 nM. In data set [3], the half-maximal inhibitory concentration (IC50) worked out at 680 nM.
In the case of `COc1cc(C(=O)NS(=O)(=O)c2ccccc2C)ccc1Cc1cn(C)c2ccc(NC(=O)NC3CCCC3)cc12`, the Kb in data set [1] is 0.794 nM. Moreover, the half-maximal effective concentration (EC50) in data set [2] came out at 2490 nM. Moreover, the IC50 in data set [3] came out at 590 nM.
The like results for `COc1cc(C(=O)NS(=O)(=O)c2cc(Cl)cc(Cl)c2)ccc1Cc1cn(C)c2ccc(NC(=O)NC3CCCCC3)cc12` were, in that order, 6.31 nM, 740 nM and 550 nM.
Regarding `COc1cc(C(=O)NS(=O)(=O)c2cccc(C(F)(F)F)c2)ccc1Cc1cn(C)c2ccc(NC(=O)NC3CCCCC3)cc12`, the Kb in [1] was 5.01 nM. Also, the EC50 in data set [2] was determined as 350 nM. Moreover, the IC50 in [3] worked out at 1490 nM.
The like results for `COc1cc(C(=O)NS(=O)(=O)c2ccccc2C)ccc1Cc1cn(C)c2ccc(NC(=O)NC3CCCCC3)cc12` were, in that order, 25.1 nM, 670 nM and 150 nM.

Values taken from ChEMBL document CHEMBL4251751 (J Med Chem, 2018).
